Screening data (PubChem)
PREPL inhibitor – human PREPL enzyme inhibition; Q4J6C6; recombinant PREPL, fluorescence polarization activity-based probe; inhibition, % at 5.96 µM; actives 0.68% (n = 320,000); AID 2751; in the data active = inhibition above about 43%
Target sequence (Q4J6C6 whole entry, looked up): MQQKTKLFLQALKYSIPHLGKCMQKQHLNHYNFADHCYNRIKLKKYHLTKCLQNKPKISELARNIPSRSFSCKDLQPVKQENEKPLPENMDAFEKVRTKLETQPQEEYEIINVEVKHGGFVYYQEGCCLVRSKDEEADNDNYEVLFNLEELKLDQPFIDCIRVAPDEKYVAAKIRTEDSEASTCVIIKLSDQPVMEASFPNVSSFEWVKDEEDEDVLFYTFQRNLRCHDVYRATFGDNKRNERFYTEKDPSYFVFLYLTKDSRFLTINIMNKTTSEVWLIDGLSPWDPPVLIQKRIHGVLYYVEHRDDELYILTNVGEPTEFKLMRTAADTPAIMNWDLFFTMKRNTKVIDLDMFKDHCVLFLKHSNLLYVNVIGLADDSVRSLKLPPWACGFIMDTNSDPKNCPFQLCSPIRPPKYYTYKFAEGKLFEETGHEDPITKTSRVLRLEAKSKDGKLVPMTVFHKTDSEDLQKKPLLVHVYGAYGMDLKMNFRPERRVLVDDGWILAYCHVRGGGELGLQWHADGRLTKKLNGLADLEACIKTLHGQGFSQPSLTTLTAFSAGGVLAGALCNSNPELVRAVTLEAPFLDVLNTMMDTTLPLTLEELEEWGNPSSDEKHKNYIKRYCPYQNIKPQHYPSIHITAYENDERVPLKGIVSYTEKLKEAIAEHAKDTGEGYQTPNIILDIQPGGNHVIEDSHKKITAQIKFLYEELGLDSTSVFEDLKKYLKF
Beta cell apopt – beta cell apoptosis inhibition. INS-1E cytokine-induced death, ATP luminescence, 48 h; percent of positive-control rescue, neutral wells zero. protection from apoptosis, % (test concentration not listed). actives 0.8% (n = 300,000). AID 435005;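 active = Every replicate reaches about 75%, or at least half do and their mean reaches it too, limit read from the data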;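 note: higher means more ATP so stronger rescue from cytokine killing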
GRIN3A LBD mod – modulates the human NR3A ligand-binding domain; NR3A LBD differential scanning fluorimetry, Tm shift; 0% = protein alone, 100% = glycine-bound protein; Tm shift relative to glycine control, % at 25 µM; actives 2.5% (n = 340,000); AID 1259313;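 active = melting temperature shift of at least 10% of the positive control shift, at one fixed dose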
CHOP inhibitor – blocks CHOP induction under ER stress. AID 2732. CHO-K1 CHOP-promoter luciferase, tunicamycin-induced, 15-18 h. actives 3.8% (n = 220,000). inhibition, % at 10 µM;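 active = compounds that reduced the stress-induced luciferase reporter signal by more than about 70% of percent inhibition, limit read from the data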
T cruzi inh – blocks replication of Trypanosoma cruzi | inhibition, % (test concentration not listed) | T. cruzi beta-gal in NIH3T3, luminescence, 90 h | actives 1.4% (n = 300,000) | AID 1885;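 active = mean inhibition across valid replicates above about 55%, limit read from the data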;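 note: signal also drops with host cell toxicity which is not excluded here; higher percent means less beta-gal luminescence so fewer parasites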
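System: Mouse NIH/3T3 fibroblasts infected with β-gal-expressing T. cruzi Tulahuen C4 | Quantity: NIH/3T3 cells, 5,000 per well | Reagent: 5000 reporter trypomastigotes per well | Dosing: Compound pinned at 50 nL/well, DMSO | Schedule: 3 h host attachment, then at least 90 h co-culture | Detection: GalScreen luminescence, 60 min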
CSC inhib – cancer stem cell inhibition; actives 1.1% (n = 300,000); AID 2717; cancer stem cell-like cells viability, luminescence; inhibition, % at 7.5 µM; in the data active = inhibition above about 75%; tested in HMLE shEcad cells
Of the large screens only hits and unclear results are named; the others gave an inactive call. Shown are actives, neighbours in structure and some others; about 6.7% of the full set was active somewhere.

COc1ccc(/C=C/C(=O)c2ccc(NC(=O)c3cccs3)cc2)cc1OC	GRIN3A LBD mod 16
Cn1c2ccccc2c(=O)c2ccc(NCCc3cccs3)cc21	none (no result: CHOP inhibitor, T cruzi inh)
CCc1cccc(NC(=O)c2ccc(NS(=O)(=O)c3c(C)noc3C)cc2)c1	GRIN3A LBD mod 29
O=C(O)/C=C/C(=O)Nc1cccc2cccnc12	none
Cc1cc(Br)ccc1NC(=O)C1CCN(S(=O)(=O)c2cnc[nH]2)CC1	none (no result: CHOP inhibitor)
Cc1cccc(N2CCN(C(=O)c3cn(C)c(=O)c4c3c3ccccc3n4C)CC2)c1C	none
Cc1ccc(-c2nc(NCCN(C)C)c3ccccc3n2)cc1	none (no result: CHOP inhibitor)
O=[N+]([O-])c1ccccc1S(=O)(=O)Nc1nc2ccccc2s1	none (no result: CHOP inhibitor)
C#Cc1cccc(N2C(=O)C3C4C=CC(C3C2=O)C2C(=O)N(c3cccc(C#C)c3)C(=O)C42)c1 (centres undefined)	GRIN3A LBD mod 14 (no result: PREPL inhibitor, Beta cell apopt, CHOP inhibitor, T cruzi inh, CSC inhib)
COc1ccc(-c2cc(C(=O)Nc3ccc4c(c3)OCO4)no2)cc1OC	none (no result: CHOP inhibitor)
COc1ccc(CCC(=O)N2CCN(C3CCCCC3)CC2)cc1	T cruzi inh 62.0
CCOC(=O)c1sc2nc(C)nc(N3CCN(S(=O)(=O)c4ccccc4)CC3)c2c1C	none (no result: CHOP inhibitor, T cruzi inh)
COc1ccc(S(=O)(=O)Nc2ccc(O)c3ccccc23)cc1	Beta cell apopt 123.6 (no result: CSC inhib)
CN(C(=O)C1CCCO1)C1CCS(=O)(=O)C1 (centres undefined)	GRIN3A LBD mod 14 (no result: Beta cell apopt, CHOP inhibitor)
COc1ccc(NC(=O)Nc2ccc3oc(C)nc3c2)cc1	GRIN3A LBD mod 25 (no result: CSC inhib)
CCOC(=O)c1cccc(NC(=O)Cn2cc3c(n2)CCC(C)C3)c1 (centres undefined)	CHOP inhibitor 82.6
Cc1cc2nc(C)n(CCCNC(=O)Nc3cccc4ccccc34)c2cc1C	CHOP inhibitor 75
Cc1ccc2c(c1)C1CN(C)CCC1N2C(=O)c1cccc(S(=O)(=O)N2CC(C)CC(C)C2)c1 (centres undefined)	T cruzi inh 80.5
COc1ccc(NC(=S)NC(=O)/C=C/c2ccc(F)cc2)cc1	none (no result: PREPL inhibitor, CHOP inhibitor)
COc1ccc(-c2cc(C(F)(F)F)nc(N3CCOCC3)n2)cc1	none
CCCn1c(=O)n(C)c(=O)c2c(SCC(=O)Nc3cc(C)on3)nc(C(C)(C)C)nc21	none (no result: CHOP inhibitor, T cruzi inh, CSC inhib)
C#Cc1ccc(C(=O)Nc2ccc(N3CCC(C)CC3)c(C(N)=O)c2)cc1	GRIN3A LBD mod 27
Cc1cccc(-c2csc(N)c2C(=O)OC(C)C)c1	CHOP inhibitor 74.1
Fc1ccc(-c2csc(NC(=S)Nc3ccccc3)n2)cc1	GRIN3A LBD mod 25.0 (no result: Beta cell apopt, CHOP inhibitor, CSC inhib)
C#CCOCCOCCOCCNc1nc(N2CCOCC2)nc(N2CCN(C(=O)[C@H](CCCN=C(N)N)n3cc(C(N)[C@@H](C)CC)nn3)CC2)n1 (some centres undefined)	none (no result: CHOP inhibitor, T cruzi inh)
CCOC(=O)/C=C/[C@H]1CCc2cccc(Cl)c2O1	GRIN3A LBD mod 15 (no result: CHOP inhibitor, T cruzi inh)
CCOc1ccc(C(=O)NC(=S)Nc2ccc(NC(=O)c3ccco3)c(C)c2)cc1[N+](=O)[O-]	none
Cc1ccc(/C=N/c2sc3c(c2C#N)CCCCC3)o1	CHOP inhibitor 77.3 (no result: CSC inhib)
CCCSc1nc2c(c(=O)[nH]c(=O)n2C)n1Cc1ccc(C)cc1	CHOP inhibitor 81
N#C/C(=C/c1ccc(OC(=O)c2ccc(Br)s2)cc1)c1nc2ccccc2[nH]1	none (no result: PREPL inhibitor, Beta cell apopt, CHOP inhibitor, T cruzi inh, CSC inhib)
COc1ccc(N2C3=C(CC4=C2CC(C)(C)CC4=O)C(=O)CC(C)(C)C3)cc1	T cruzi inh 63.6
Cc1occc1-c1nnc(SCC(=O)NC2CCC(C)CC2)o1 (centres undefined)	none (no result: CHOP inhibitor, T cruzi inh, CSC inhib)
CN(CC(=O)Nc1c(Cl)cccc1Cl)C(=O)CNC(=O)c1sc2ccccc2c1Cl	GRIN3A LBD mod 18.8 (no result: PREPL inhibitor, Beta cell apopt, CHOP inhibitor, T cruzi inh, CSC inhib)
CSc1ccc(/C=C/C(=O)OCC(=O)N2CCN(S(=O)(=O)c3ccc(C)cc3C)CC2)cc1	none (no result: CHOP inhibitor, T cruzi inh)
S=C(NNc1nc(Nc2ccccc2)nc(N2CCCCC2)n1)NC1CCCCC1	CHOP inhibitor 83.4
CC(=O)Nc1sc2c(c1-c1nc3ccccc3s1)CCN(C(C)C)C2	Beta cell apopt 100.2 (no result: T cruzi inh)
CC1CN(S(=O)(=O)c2ccc(C(=O)Nc3nnc(-c4ccc5c(c4)CCCC5)o3)cc2)CC(C)O1 (centres undefined)	CHOP inhibitor 104, T cruzi inh 61
C/C=C1\C(=O)CC2C3CCC4=CC(=O)CC[C@]4(C)C3CC[C@]12C (some centres undefined)	none (no result: PREPL inhibitor, Beta cell apopt, GRIN3A LBD mod, T cruzi inh, CSC inhib)
Cc1cc(NC(=O)CSc2nc3c(sc4ccccc43)c(=O)n2CCc2ccccc2)n[nH]1	GRIN3A LBD mod 27
Cc1ccc(NC(=S)NCCc2c[nH]c3ccccc23)c(C)c1	GRIN3A LBD mod 11.8
CCOC(=O)Cn1nnnc1CN(Cc1cccs1)Cc1cc2cc(C)cc(C)c2[nH]c1=O	none
CC(=O)Nc1cccc(C(=O)N/N=C/c2c[nH]c3ccccc23)c1	GRIN3A LBD mod 30 (no result: CHOP inhibitor)
COc1ccc(Nc2nc(S(=O)(=O)c3ccc(C)cc3)c(Cl)s2)cc1	none (no result: CSC inhib)
CC(Nc1ccc(Br)cn1)c1cc(Cl)ccc1O (centres undefined)	CHOP inhibitor 77.0 (no result: PREPL inhibitor, Beta cell apopt, CSC inhib)
CN(Cc1ccc(OC(F)F)cc1)C(=O)c1cccc(S(=O)(=O)N2CCN(Cc3ccccc3)CC2)c1	none (no result: PREPL inhibitor, Beta cell apopt, CHOP inhibitor, T cruzi inh, CSC inhib)
O=C(NNC(=S)Nc1ccc(F)cc1)c1cccc([N+](=O)[O-])c1	none (no result: Beta cell apopt)
CN=c1scc(-c2ccc(OC)cc2)n1/N=C(\C)c1cccnc1	T cruzi inh 58.4
N#CC(c1ccc(Cl)cc1)c1ncc(C(F)(F)F)cc1Cl (centres undefined)	GRIN3A LBD mod 13.8
CCC1COC(c2cccn2Cc2ccc(Cl)cc2)=N1 (centres undefined)	none
O=C(NCc1ccccc1Br)c1cccc2c1C(=O)c1ccc(N3CCOCC3)cc1S2(=O)=O	Beta cell apopt 87 (no result: GRIN3A LBD mod, CHOP inhibitor, T cruzi inh)
O=C(O)c1ccc(Cl)c(S(=O)(=O)N(Cc2ccccc2)c2ccc(F)cc2)c1	CSC inhib 95.7 (no result: CHOP inhibitor)
COc1ccc(NC(=O)Nc2cc3oc4ccccc4c3cc2OC)cc1	GRIN3A LBD mod 13
COc1ccc(C)cc1NCc1cc(=O)oc2cc(-c3ccccc3)c(O)cc12	GRIN3A LBD mod 20, CHOP inhibitor 93
C=CCN(C(=O)CSc1nc2ccsc2c(=O)n1Cc1ccccn1)c1ccccc1	none
